Results published in ChEMBL document CHEMBL1221274, “Discovery and expanded SAR of 4,4-disubstituted quinazolin-2-ones as potent T-type calcium channel antagonists” (Bioorg Med Chem Lett, 2010).
Calls of active or inactive are those of the source. The calls are words filed in the database; no cut-off is given here.

How the values were obtained:
[1] = target: Voltage-dependent T-type calcium channel subunit alpha-1I (Homo sapiens) (UniProt Q9P0X4); assay: Antagonist activity at Cav3.3 alpha1i by depolarized FLIPR assay; type: functional
[2] = target: T1, PXR (nuclear receptor subfamily 1 group I member 2) (Homo sapiens, UniProt O75469); assay: PXR activation relative to rifampicin at 10 uM; settings: activation
T1 sequence (O75469 whole entry): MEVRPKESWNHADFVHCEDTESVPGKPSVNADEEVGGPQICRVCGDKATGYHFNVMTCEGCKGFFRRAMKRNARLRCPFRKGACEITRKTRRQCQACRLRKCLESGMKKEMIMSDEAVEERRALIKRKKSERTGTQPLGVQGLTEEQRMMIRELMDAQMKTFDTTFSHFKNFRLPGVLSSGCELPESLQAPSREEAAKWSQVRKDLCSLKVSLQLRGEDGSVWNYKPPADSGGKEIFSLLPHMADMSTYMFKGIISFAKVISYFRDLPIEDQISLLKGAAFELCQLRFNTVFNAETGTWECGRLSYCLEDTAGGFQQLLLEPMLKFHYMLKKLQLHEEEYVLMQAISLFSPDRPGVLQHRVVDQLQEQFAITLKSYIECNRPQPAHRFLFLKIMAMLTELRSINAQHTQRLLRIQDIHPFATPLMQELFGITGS

[3] = target: Voltage-dependent T-type calcium channel subunit alpha-1I (Homo sapiens) (UniProt Q9P0X4); assay: Antagonist activity at Cav3.3 alpha1i by hyperpolarized FLIPR assay; type: functional
[4] = target: T2, Nuclear receptor subfamily 1 group I member 2 (Homo sapiens, UniProt O75469); assay: PXR activation relative to rifampicin at 10 uM; settings: 10 µM
T2 sequence (O75469 whole entry): T1 sequence (O75469 whole entry)

[5] = Metabolic stability in human liver microsome assessed as compound remaining after 60 mins; type: ADME; settings: liver microsomes, read-out: Stability
Summary of the method: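 Human liver microsomes (0.2 mg protein/mL) incubated with test compound at 1 µM plus NADPH cofactor at 37 °C for 30 or 60 min; percent parent compound remaining measured.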

[6] = Plasma protein binding in rat; type: ADME, cell-free; settings: read-out: PPB (converted)
[7] = Plasma clearance in dog; type: ADME, organism-based, Canis lupus familiaris
Rattus norvegicus [8] = assay: Effect on sleep-awake pattern in rat assessed as decrease in active awake at 10 mg/kg, po for 16 hrs; type: functional, organism-based; set-up: dose 10 mg/kg
Summary of the method: (§1)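 Crossover rat study over seven days, n = 7 male rats. ECoG and EMG recorded for 16 h and scored as active wake, light sleep, delta sleep or REM, as minutes per 30 min bin (±SEM). Each time point compared by linear mixed-effects ANOVA.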

[9] = Volume of distribution at steady state in rat; type: ADME, organism-based; settings: in vivo, read-out: Vdss
[10] = Oral bioavailability in rat; type: ADME, organism-based; settings: in vivo
Rattus norvegicus [11] = assay: Effect on sleep-awake pattern in rat assessed as decrease in REM sleep at 10 mg/kg, po for 16 hrs; type: functional, organism-based; set-up: dose 10 mg/kg; summary of the method: as §1
Rattus norvegicus [12] = species on record: Rattus norvegicus; assay: Effect on rat Pgp-mediated drug transport assessed as efflux ratio of permeability from basolateral to apical over apical to basolateral side
[13] = Volume of distribution at steady state in dog; type: ADME, organism-based, Canis lupus familiaris; settings: in vivo, read-out: Vdss
[14] = Plasma clearance in rat; type: ADME, organism-based
[15] = Half life in monkey; type: ADME, organism-based, Macaca mulatta; settings: rhesus monkey, in vivo
Cytochrome P450 3A4 = Cytochrome P450 3A4 (Homo sapiens, UniProt P08684); assay: Inhibition of CYP3A4; type: ADME; settings: TDE = time-dependent effect
Rattus norvegicus [16] = assay: Antiepileptic activity in […] rat assessed as inhibition of total seizures at 10 mg/kg, po after 4 hrs; type: functional
Summary of the method: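 Seizure suppression measured by EEG in WAG/Rij rats (absence epilepsy model) after oral dosing; total seizure time scored 4 h post dose and expressed as percent inhibition.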

Homo sapiens [17] = species on record: Homo sapiens; assay: Plasma protein binding in human; settings: read-out: PPB (converted)
[18] = Half life in rat; type: ADME, organism-based; settings: in vivo
[19] = Volume of distribution at steady state in monkey; type: ADME, organism-based, Macaca mulatta; settings: rhesus monkey, in vivo; read-out: Vdss
Homo sapiens [20] = species on record: Homo sapiens; assay: Effect on human Pgp-mediated drug transport assessed as efflux ratio of permeability from basolateral to apical over apical to basolateral side
Rattus norvegicus [21] = assay: Effect on sleep-awake pattern in rat assessed as increase in delta sleep at 10 mg/kg, po for 16 hrs; type: functional, organism-based; set-up: dose 10 mg/kg; summary of the method: as §1
[22] = Oral bioavailability in monkey; type: ADME, organism-based, Macaca mulatta; settings: rhesus monkey, in vivo
[23] = Plasma clearance in monkey; type: ADME, organism-based, Macaca mulatta; settings: rhesus monkey
[24] = Half life in dog; type: ADME, organism-based, Canis lupus familiaris; settings: in vivo

Voltage-dependent T-type calcium channel subunit alpha-1I (Homo sapiens), sequence (Q9P0X4 whole entry): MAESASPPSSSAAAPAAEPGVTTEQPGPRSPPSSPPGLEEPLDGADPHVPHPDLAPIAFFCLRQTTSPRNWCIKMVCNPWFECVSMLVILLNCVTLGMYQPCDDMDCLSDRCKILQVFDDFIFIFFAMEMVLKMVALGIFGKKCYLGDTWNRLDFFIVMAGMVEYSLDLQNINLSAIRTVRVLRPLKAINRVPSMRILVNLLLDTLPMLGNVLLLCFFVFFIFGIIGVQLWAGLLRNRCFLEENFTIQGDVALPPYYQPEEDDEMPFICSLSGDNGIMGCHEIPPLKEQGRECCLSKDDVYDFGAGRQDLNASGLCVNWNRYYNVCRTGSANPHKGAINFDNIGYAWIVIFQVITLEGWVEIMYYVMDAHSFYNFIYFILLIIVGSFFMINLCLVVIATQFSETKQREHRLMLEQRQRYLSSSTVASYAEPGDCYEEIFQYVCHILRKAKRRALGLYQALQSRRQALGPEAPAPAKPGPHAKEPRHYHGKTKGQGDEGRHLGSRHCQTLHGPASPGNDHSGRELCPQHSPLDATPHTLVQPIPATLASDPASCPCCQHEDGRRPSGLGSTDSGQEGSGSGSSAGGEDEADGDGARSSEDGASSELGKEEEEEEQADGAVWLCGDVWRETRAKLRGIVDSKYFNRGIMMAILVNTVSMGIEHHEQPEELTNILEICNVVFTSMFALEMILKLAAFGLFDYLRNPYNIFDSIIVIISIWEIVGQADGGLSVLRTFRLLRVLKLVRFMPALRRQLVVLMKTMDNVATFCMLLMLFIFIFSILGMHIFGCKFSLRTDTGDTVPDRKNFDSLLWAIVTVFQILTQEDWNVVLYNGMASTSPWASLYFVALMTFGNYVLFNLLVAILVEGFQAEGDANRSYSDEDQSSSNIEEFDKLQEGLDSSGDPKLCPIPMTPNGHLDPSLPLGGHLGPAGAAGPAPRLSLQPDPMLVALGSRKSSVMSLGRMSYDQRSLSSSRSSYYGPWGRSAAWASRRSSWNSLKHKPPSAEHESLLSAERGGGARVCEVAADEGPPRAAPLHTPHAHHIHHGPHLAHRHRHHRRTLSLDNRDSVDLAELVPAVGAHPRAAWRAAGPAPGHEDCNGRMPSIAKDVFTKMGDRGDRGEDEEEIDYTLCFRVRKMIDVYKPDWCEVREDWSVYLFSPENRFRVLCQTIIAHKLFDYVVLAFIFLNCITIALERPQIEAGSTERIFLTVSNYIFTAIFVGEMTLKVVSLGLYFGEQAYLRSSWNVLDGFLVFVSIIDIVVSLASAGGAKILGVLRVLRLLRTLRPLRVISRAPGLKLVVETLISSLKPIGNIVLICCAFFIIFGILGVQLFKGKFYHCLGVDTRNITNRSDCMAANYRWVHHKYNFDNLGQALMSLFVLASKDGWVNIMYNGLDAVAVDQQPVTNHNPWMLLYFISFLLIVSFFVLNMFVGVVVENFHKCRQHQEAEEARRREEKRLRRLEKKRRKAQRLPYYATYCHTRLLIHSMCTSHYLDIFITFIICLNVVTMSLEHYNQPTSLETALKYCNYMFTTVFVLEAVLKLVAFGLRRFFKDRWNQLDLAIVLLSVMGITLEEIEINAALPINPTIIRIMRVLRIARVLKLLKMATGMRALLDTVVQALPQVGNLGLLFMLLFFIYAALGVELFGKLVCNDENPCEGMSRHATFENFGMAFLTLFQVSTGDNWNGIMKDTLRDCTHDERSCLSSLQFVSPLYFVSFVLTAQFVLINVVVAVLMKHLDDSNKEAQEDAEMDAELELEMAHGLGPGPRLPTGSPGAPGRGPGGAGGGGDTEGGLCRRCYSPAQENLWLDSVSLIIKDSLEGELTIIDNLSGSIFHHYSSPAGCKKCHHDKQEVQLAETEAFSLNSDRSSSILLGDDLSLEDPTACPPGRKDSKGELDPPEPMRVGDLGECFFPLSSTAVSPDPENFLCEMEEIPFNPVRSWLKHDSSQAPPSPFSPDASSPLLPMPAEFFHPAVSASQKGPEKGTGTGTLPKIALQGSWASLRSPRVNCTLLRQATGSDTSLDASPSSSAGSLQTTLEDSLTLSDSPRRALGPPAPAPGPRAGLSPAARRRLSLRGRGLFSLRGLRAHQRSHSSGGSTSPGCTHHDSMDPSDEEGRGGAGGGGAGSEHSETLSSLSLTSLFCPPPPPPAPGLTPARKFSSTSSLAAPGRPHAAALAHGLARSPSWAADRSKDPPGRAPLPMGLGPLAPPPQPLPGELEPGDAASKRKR
Cytochrome P450 3A4, sequence (P08684 whole entry): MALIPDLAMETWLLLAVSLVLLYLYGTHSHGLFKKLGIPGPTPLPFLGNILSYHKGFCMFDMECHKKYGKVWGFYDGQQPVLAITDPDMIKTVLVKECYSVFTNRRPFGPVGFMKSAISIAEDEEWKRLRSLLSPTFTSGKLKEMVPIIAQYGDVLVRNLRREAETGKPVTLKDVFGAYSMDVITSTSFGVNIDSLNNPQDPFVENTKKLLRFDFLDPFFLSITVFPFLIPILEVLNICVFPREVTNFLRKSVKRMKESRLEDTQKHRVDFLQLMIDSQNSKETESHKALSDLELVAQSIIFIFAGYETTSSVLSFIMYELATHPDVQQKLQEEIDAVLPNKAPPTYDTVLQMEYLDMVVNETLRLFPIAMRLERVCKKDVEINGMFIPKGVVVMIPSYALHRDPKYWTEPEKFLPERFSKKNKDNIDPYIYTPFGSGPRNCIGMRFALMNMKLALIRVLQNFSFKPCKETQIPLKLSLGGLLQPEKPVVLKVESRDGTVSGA

CCC1(c2ccccc2)c2c(F)ccc(F)c2NC(=O)N1CC(F)(F)F (centres undefined)
Activity [1]: 657 nM
activation at 10 µM [2]: 91%

CCC1(c2ccccc2)c2c(ccc(F)c2F)NC(=O)N1CC(F)(F)F (stereo in doubt; 36B)
Activity [1]: 2040 nM

CCCC1(c2ccc(F)cc2)c2cc(Cl)ccc2NC(=O)N1CC(F)(F)F (single isomer, unassigned; 24B)
Activity [1]: 1320 nM

CCCC1(c2cccc(OC)c2)c2cc(Cl)ccc2NC(=O)N1CC(F)(F)F (centres undefined)
Activity [1]: 171 nM

O=C1Nc2ccc(Cl)cc2C(CC(F)F)(c2ccc(F)cc2)N1CC(F)(F)F (single isomer, unassigned; 31B)
Activity [1]: 469 nM

CCC1(c2ccccc2)c2cc(Cl)ccc2NC(=O)N1C (centres undefined)
Activity [1]: 847 nM
Activity [3]: 2170 nM

CCC1(c2ccccc2)c2c(F)cccc2NC(=O)N1CC(F)(F)F (centres undefined)
Activity [1]: 111 nM
activation at 10 µM [2]: 83%

CCC1(c2ccccc2)c2cc(F)ccc2NC(=O)N1CC(F)(F)F (single isomer, unassigned; 35A) [listing 1 of 2 here]
Activation [4]: 63%

CCCC1(c2cccc(N3CCOCC3)c2)c2cc(Cl)ccc2NC(=O)N1CC(F)(F)F (centres undefined)
Activity [1]: 161 nM

CCC1(c2ccccc2)c2c(ccc(Cl)c2F)NC(=O)N1CC(F)(F)F (centres undefined)
Activity [1]: 132 nM
activation at 10 µM [2]: 61%

CCC(C)C1(C2CC2)c2cc(Cl)ccc2NC(=O)N1CC(F)(F)F (centres undefined)
Activity [1]: 447 nM

N#CC1(c2ccc(F)cc2)c2c(ccc(F)c2F)NC(=O)N1CC(F)(F)F (centres undefined)
Activity [1]: 290 nM

O=C1Nc2ccc(F)c(F)c2C(CCF)(c2ccc(F)cc2)N1CC(F)(F)F (centres undefined)
Activity [1]: 17 nM
activation at 10 µM [2]: 53%
remaining at 1 h [5]: 66%

O=C1Nc2ccc(F)c(F)c2C(CCO)(c2ccc(F)cc2)N1CC(F)(F)F (centres undefined)
Activity [1]: 3090 nM

CCC1(c2ccccc2)c2cc(F)ccc2NC(=O)N1CC(F)(F)F (single isomer, unassigned; 35B) [listing 1 of 2 here]
activation at 10 µM [2]: 74%

CCC1(c2ccc(F)c(F)c2)c2cc(Cl)ccc2NC(=O)N1CC(F)(F)F (centres undefined)
Activity [1]: 141 nM

N#Cc1ccc([C@@]2(C3CC3)c3cc(Cl)ccc3NC(=O)N2CC(F)(F)F)cc1
Activity [1]: 14 nM
Activity [3]: 590 nM

CCCC1(c2ccc(F)cc2)c2cc(Cl)ccc2NC(=O)N1CC(F)(F)F (single isomer, unassigned; 24A)
Activity [1]: 25 nM

CCCCC1(C2CC2)c2cc(Cl)ccc2NC(=O)N1CC(F)(F)F (centres undefined)
Activity [1]: 111 nM

CCC1(c2ccccc2)c2c(ccc(F)c2F)NC(=O)N1CC(F)(F)F (single isomer, unassigned) [listing 1 of 2 here]
activation at 10 µM [2]: 48%

CCC1(c2ccc(F)cc2)c2c(ccc(F)c2F)NC(=O)N1CC(F)(F)F (centres undefined)
Activity [1]: 16 nM
activation at 10 µM [2]: 52%
remaining at 1 h [5]: < 1%

CCCC1(c2cccc(-c3nccs3)c2)c2cc(Cl)ccc2NC(=O)N1CC(F)(F)F (centres undefined)
Activity [1]: 62 nM

CCCC1(c2cccc(-c3ccnn3C)c2)c2cc(Cl)ccc2NC(=O)N1CC(F)(F)F (centres undefined)
Activity [1]: 318 nM

O=C1Nc2ccc(Cl)cc2C(CCF)(c2ccc(F)cc2)N1CC(F)(F)F (single isomer, unassigned; 30B)
Activity [1]: 905 nM

CC(C)(C)C1(c2ccccc2)c2cc(F)ccc2NC(=O)N1CC(F)(F)F (centres undefined)
Activity [1]: 757 nM
activation at 10 µM [2]: 44%

CCC1(c2ccc(F)cc2)c2cc(F)ccc2NC(=O)N1CC(F)(F)F (centres undefined)
Activity [1]: 25 nM
activation at 10 µM [2]: 58%

O=C1Nc2ccc(F)c(F)c2C(CC(F)F)(c2ccc(F)cc2)N1CC(F)(F)F (centres undefined)
fraction unbound [6]: 0.021
Activity [1]: 14 nM
clearance [7]: 10.5 mL/min/kg
Activity (Rattus norvegicus [8]): Active
Vd [9]: 6.7 L/kg
bioavailability [10]: 15%
Activity (Rattus norvegicus [11]): Active
Ratio (Rattus norvegicus [12]): 1.5
Vd [13]: 3.6 L/kg
clearance [14]: 55 mL/min/kg
half-life [15]: 5.8 h
inhibition (INH) (Cytochrome P450 3A4): tde
inhibition in vivo at 10 mg/kg (Rattus norvegicus [16]): 70%
fraction unbound (Homo sapiens [17]): 0.015
half-life [18]: 1.6 h
activation at 10 µM [2]: 35%
Vd [19]: 9.8 L/kg
Ratio (Homo sapiens [20]): 1.2
remaining at 1 h [5]: 68%
Activity (Rattus norvegicus [21]): Active
bioavailability [22]: 15%
clearance [23]: 23 mL/min/kg
half-life [24]: 5.9 h

CC[C@]1(c2ccc(F)cc2)c2cc(Cl)ccc2NC(=O)N1CC(F)(F)F
Activity [1]: 61 nM
Activity [3]: 239 nM

CCCC1(c2cccc(Oc3ccccn3)c2)c2cc(Cl)ccc2NC(=O)N1CC(F)(F)F (centres undefined)
Activity [1]: 73 nM

O=C1Nc2ccc(Cl)cc2C(CCF)(c2ccc(F)cc2)N1CC(F)(F)F (single isomer, unassigned; 30A)
Activity [1]: 42 nM

CCC1(c2ccc(F)cc2)c2c(ccc(F)c2F)N(CCOC)C(=O)N1CC(F)(F)F (centres undefined)
Activity [1]: 53 nM
activation at 10 µM [2]: 70%

CCC1(c2ccccc2)c2cc(Cl)ccc2NC(=O)N1CC(F)(F)F (single isomer, unassigned; 21B)
Activity [1]: 3880 nM

CCC1(c2ccc(F)cc2)c2c(ccc(F)c2F)N(Cc2c(C)noc2C)C(=O)N1CC(F)(F)F (centres undefined)
Activity [1]: 1830 nM

CCCC1(c2ccc(OC)cc2)c2cc(Cl)ccc2NC(=O)N1CC(F)(F)F (centres undefined)
Activity [1]: 879 nM

CCCC1(c2ccccc2)c2cc(F)ccc2NC(=O)N1CC(F)(F)F (centres undefined)
Activity [1]: 38 nM
activation at 10 µM [2]: 49%

CCC1(c2ccccc2)c2c(ccc(F)c2F)NC(=O)N1CC(F)(F)F (single isomer, unassigned) [listing 2 of 2 here]
Activity [1]: 20 nM

O=C1Nc2ccc(Cl)cc2C(CC(F)F)(c2ccc(F)cc2)N1CC(F)(F)F (single isomer, unassigned; 31A)
Activity [1]: 60 nM

C=CCC1(c2ccccc2)c2cc(Cl)ccc2NC(=O)N1CC(F)(F)F (centres undefined)
Activity [1]: 87 nM

CCC1(c2ccccc2)c2cc(Cl)ccc2NC(=O)N1CC(F)(F)F (single isomer, unassigned; 21A)
Activity [1]: 71 nM

CCC1(c2ccccc2)c2cc(F)ccc2NC(=O)N1CC(F)(F)F (single isomer, unassigned; 35B) [listing 2 of 2 here]
Activity [1]: 3740 nM

CCCC1(c2ccc(F)cc2)c2c(ccc(F)c2F)NC(=O)N1CC(F)(F)F (centres undefined)
Activity [1]: 6 nM
activation at 10 µM [2]: 73%

CCC1(c2ccccc2)c2cc(F)ccc2NC(=O)N1CC(F)(F)F (single isomer, unassigned; 35A) [listing 2 of 2 here]
Activity [1]: 50 nM
